Test results: ChEMBL document CHEMBL4689842, “EUbOPEN Chemogenomics Library wave 1” (2021)

System: Fibroblast
Experiment: Multiplex assay against human fibroblast
Format: toxicity, cell-based
How it was run: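 Imaging took place on a CQ1 microscope at 37°C and 5% CO2 once compound had been added to live cells stained at seeding with Hoechst33342, BioTracker Green Microtubule Cytoskeleton Dye, MitoTracker Red and Annexin V Alexa Fluor 680. CellPathfinder machine-learning gating classed cells as Hoechst high-intensity objects or normal cells, classed normal cells as having healthy, pyknosed or fragmented nuclei, and classed pyknosed cells as mitotic or apoptotic. Tubulin, mitochondrial-mass and membrane-permeability phenotypes are per cents of the healthy-nucleus cells.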

[1] = 12 h, 1 µM, compound concentration 1 uM, replicate 1
[2] = 12 h, 1 µM, compound concentration 1 uM, replicate 2
[3] = 12 h, 10 µM, compound concentration 10 uM, replicate 1
[4] = 12 h, 10 µM, compound concentration 10 uM, replicate 2
[5] = 24 h, 1 µM, compound concentration 1 uM, replicate 1
[6] = 24 h, 1 µM, compound concentration 1 uM, replicate 2
[7] = 24 h, 10 µM, compound concentration 10 uM, replicate 1
[8] = 24 h, 10 µM, compound concentration 10 uM, replicate 2
[9] = 48 h, 1 µM, compound concentration 1 uM, replicate 1
[10] = 48 h, 1 µM, compound concentration 1 uM, replicate 2
[11] = 48 h, 10 µM, compound concentration 10 uM, replicate 1
[12] = 48 h, 10 µM, compound concentration 10 uM, replicate 2

For `COc1ncc(-c2ccc3nccc(-c4ccnnc4)c3c2)cc1NS(=O)(=O)c1ccc(F)cc1F` [OMIPALISIB], the “Population Apoptotic (%)” value [1] was 57%, the “Population Fragmented Nuclei (%)” value [1] was 21% and the “Population Healthy Nuclei (%)” value [1] was 49%. The “Population Hoechst High Intensity Objects (%)” value [1] was 12%, the “Population Membrane Permeable-Phenotype (%)” value [1] was 28% and the “Population Mitochondria Different-Phenotype (%)” value [1] was 2%. For the same compound, the “Population Mitotic Cells (%)” value [1] was 42%, the “Population Normal (%)” value [1] was 87% and the “Population Pyknosed Nuclei (%)” value [1] was 29%. For the same compound, the “Population Tubulin-Different-Phenotype (%)” value [1] was 51%, the “Total Cell Count” value [1] was 81 and the “Population Apoptotic (%)” value [2] was 50%. The “Population Fragmented Nuclei (%)” value [2] was 46%, the “Population Healthy Nuclei (%)” value [2] was 42% and the “Population Hoechst High Intensity Objects (%)” value [2] was 7%. The “Population Membrane Permeable-Phenotype (%)” value [2] was 16%, the “Population Mitochondria Different-Phenotype (%)” value [2] was 16% and the “Population Mitotic Cells (%)” value [2] was 50%. The “Population Normal (%)” value [2] was 92%, the “Population Pyknosed Nuclei (%)” value [2] was 11% and the “Population Tubulin-Different-Phenotype (%)” value [2] was 23%. For the same compound, the “Total Cell Count” value [2] was 51, the “Population Apoptotic (%)” value [3] was 78% and the “Population Fragmented Nuclei (%)” value [3] was 20%. For the same compound, the “Population Healthy Nuclei (%)” value [3] was 38%, the “Population Hoechst High Intensity Objects (%)” value [3] was 18% and the “Population Membrane Permeable-Phenotype (%)” value [3] was 30%. The “Population Mitochondria Different-Phenotype (%)” value [3] was 6%, the “Population Mitotic Cells (%)” value [3] was 21% and the “Population Normal (%)” value [3] was 81%. For the same compound, the “Population Pyknosed Nuclei (%)” value [3] was 41%, the “Population Tubulin-Different-Phenotype (%)” value [3] was 73% and the “Total Cell Count” value [3] was 96. The “Population Apoptotic (%)” value [4] was 65%, the “Population Fragmented Nuclei (%)” value [4] was 33% and the “Population Healthy Nuclei (%)” value [4] was 27%. For the same compound, the “Population Hoechst High Intensity Objects (%)” value [4] was 7%, the “Population Membrane Permeable-Phenotype (%)” value [4] was 11% and the “Population Mitochondria Different-Phenotype (%)” value [4] was 16%. For the same compound, the “Population Mitotic Cells (%)” value [4] was 34%, the “Population Normal (%)” value [4] was 92% and the “Population Pyknosed Nuclei (%)” value [4] was 39%. The “Population Tubulin-Different-Phenotype (%)” value [4] was 22%, the “Total Cell Count” value [4] was 77 and the “Population Apoptotic (%)” value [5] was 58%. For the same compound, the “Population Fragmented Nuclei (%)” value [5] was 30%, the “Population Healthy Nuclei (%)” value [5] was 53% and the “Population Hoechst High Intensity Objects (%)” value [5] was 10%. The “Population Membrane Permeable-Phenotype (%)” value [5] was 32%, the “Population Mitochondria Different-Phenotype (%)” value [5] was 2% and the “Population Mitotic Cells (%)” value [5] was 41%. For the same compound, the “Population Normal (%)” value [5] was 89%, the “Population Tubulin-Different-Phenotype (%)” value [5] was 42% and the “Total Cell Count” value [5] was 84. For the same compound, the “Population Apoptotic (%)” value [6] was 33%, the “Population Fragmented Nuclei (%)” value [6] was 43% and the “Population Healthy Nuclei (%)” value [6] was 40%. The “Population Hoechst High Intensity Objects (%)” value [6] was 11%, the “Population Membrane Permeable-Phenotype (%)” value [6] was 24% and the “Population Mitochondria Different-Phenotype (%)” value [6] was 17%. The “Population Mitotic Cells (%)” value [6] was 66%, the “Population Normal (%)” value [6] was 88% and the “Population Pyknosed Nuclei (%)” value [6] was 16%. For the same compound, the “Population Tubulin-Different-Phenotype (%)” value [6] was 37%, the “Total Cell Count” value [6] was 50 and the “Population Apoptotic (%)” value [7] was 66%. The “Population Fragmented Nuclei (%)” value [7] was 25%, the “Population Healthy Nuclei (%)” value [7] was 49% and the “Population Hoechst High Intensity Objects (%)” value [7] was 20%. The “Population Membrane Permeable-Phenotype (%)” value [7] was 31%, the “Population Mitochondria Different-Phenotype (%)” value [7] was 11% and the “Population Mitotic Cells (%)” value [7] was 33%. The “Population Normal (%)” value [7] was 79%, the “Population Pyknosed Nuclei (%)” value [7] was 25% and the “Population Tubulin-Different-Phenotype (%)” value [7] was 80%. The “Total Cell Count” value [7] was 89, the “Population Apoptotic (%)” value [8] was 80% and the “Population Fragmented Nuclei (%)” value [8] was 27%. For the same compound, the “Population Healthy Nuclei (%)” value [8] was 22%, the “Population Hoechst High Intensity Objects (%)” value [8] was 11% and the “Population Membrane Permeable-Phenotype (%)” value [8] was 35%. The “Population Mitochondria Different-Phenotype (%)” value [8] was 28%, the “Population Mitotic Cells (%)” value [8] was 20% and the “Population Normal (%)” value [8] was 88%. For the same compound, the “Population Pyknosed Nuclei (%)” value [8] was 49%, the “Population Tubulin-Different-Phenotype (%)” value [8] was 42% and the “Total Cell Count” value [8] was 81. For the same compound, the “Population Apoptotic (%)” value [9] was 42%, the “Population Fragmented Nuclei (%)” value [9] was 40% and the “Population Healthy Nuclei (%)” value [9] was 48%. For the same compound, the “Population Hoechst High Intensity Objects (%)” value [9] was 16%, the “Population Membrane Permeable-Phenotype (%)” value [9] was 21% and the “Population Mitochondria Different-Phenotype (%)” value [9] was 12%. For the same compound, the “Population Mitotic Cells (%)” value [9] was 57%, the “Population Normal (%)” value [9] was 83% and the “Population Pyknosed Nuclei (%)” value [9] was 10%. The “Population Tubulin-Different-Phenotype (%)” value [9] was 37%, the “Total Cell Count” value [9] was 79 and the “Population Apoptotic (%)” value [10] was 0%. For the same compound, the “Population Fragmented Nuclei (%)” value [10] was 47%, the “Population Healthy Nuclei (%)” value [10] was 52% and the “Population Hoechst High Intensity Objects (%)” value [10] was 13%. The “Population Membrane Permeable-Phenotype (%)” value [10] was 35%, the “Population Mitochondria Different-Phenotype (%)” value [10] was 3% and the “Population Mitotic Cells (%)” value [10] was 0%. The “Population Normal (%)” value [10] was 86%, the “Population Pyknosed Nuclei (%)” value [10] was 0% and the “Population Tubulin-Different-Phenotype (%)” value [10] was 53%. For the same compound, the “Total Cell Count” value [10] was 61, the “Population Apoptotic (%)” value [11] was 63% and the “Population Fragmented Nuclei (%)” value [11] was 34%. For the same compound, the “Population Healthy Nuclei (%)” value [11] was 50%, the “Population Hoechst High Intensity Objects (%)” value [11] was 17% and the “Population Membrane Permeable-Phenotype (%)” value [11] was 31%. The “Population Mitochondria Different-Phenotype (%)” value [11] was 14%, the “Population Mitotic Cells (%)” value [11] was 36% and the “Population Normal (%)” value [11] was 82%. The “Population Pyknosed Nuclei (%)” value [11] was 15%, the “Population Tubulin-Different-Phenotype (%)” value [11] was 82% and the “Total Cell Count” value [11] was 85. For the same compound, the “Population Apoptotic (%)” value [12] was 0%, the “Population Fragmented Nuclei (%)” value [12] was 33% and the “Population Healthy Nuclei (%)” value [12] was 65%. The “Population Hoechst High Intensity Objects (%)” value [12] was 12%, the “Population Membrane Permeable-Phenotype (%)” value [12] was 20% and the “Population Mitochondria Different-Phenotype (%)” value [12] was 8%. For the same compound, the “Population Mitotic Cells (%)” value [12] was 100%, the “Population Normal (%)” value [12] was 87% and the “Population Pyknosed Nuclei (%)” value [12] was 1%. The “Population Tubulin-Different-Phenotype (%)” value [12] was 93% and the “Total Cell Count” value [12] was 86.
